Bioassay records: PubChem, several laboratories
b-catenin transl: alters nuclear translocation of beta-catenin in HeLa cells. immunofluorescence imaging. nuclear translocation activity, % at 5 µM. 190,000 tested, 0.3% active. AID 1665;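 active = nuclear translocation activity above 50% at 5 µM, with a well cell count of 50 or more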;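 note: per-cell ratio of nuclear to cytoplasmic median beta-catenin stain intensity; plate controls were DMSO negative control for no effect and GSK-3 inhibitor IX positive control for full effect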
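test system = HeLa cells, endogenous beta-catenin | dosing = single 5 µM dose plus 0.02–20 µM confirmation series | times = compound treatment 24 h, 37°C, 5% CO2 | technique = beta-catenin immunofluorescence imaging with DAPI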
L major viab: Leishmania major promastigote growth inhibition. Leishmania major promastigotes, resazurin fluorescence viability. inhibition, % at 10 µM. 200,000 tested, 9% active. AID 1063; in the data active = inhibition above about 50%;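 note: promastigotes grown with compound for 44 hours at 28 °C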
CHOP inh: inhibitors of CHOP induction in ER stress response; CHO-K1 CHOP-promoter luciferase, tunicamycin-induced, 15-18 h; inhibition, % at 10 µM; 220,000 tested, 3.8% active; AID 2732;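 active = compounds that reduced the stress-induced luciferase reporter signal by more than about 70% of percent inhibition, limit read from the data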;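 note: 0% = tunicamycin plus vehicle and 100% = wells without tunicamycin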
Dynein cargo inh: dynein cargo transport inhibition; AID 1381; z-score, hits read low; 3617.4 mouse cells, GR-EGFP nuclear translocation imaging; test concentration mostly 20 µM; stimulated with dexamethasone, 1 µM; active compounds read low; 220,000 tested, 0.47% active;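 active = plate z-score of nuclear minus cytoplasmic receptor signal below a set negative limit, without overly bright fluorescence or cell loss, cut at about -3.5 in these data, passing the limit was not always enough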;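 note: z-score of nuclear minus cytoplasmic ring GR-EGFP intensity difference per well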
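Buffer or medium: tet-free, stripped-serum medium; reagent: dexamethasone at 1.0 µM final, 30 min; incubation: 48 h induction, 1 h compound, 30 min dex at 37 °C; measured by: formaldehyde fixation, Hoechst nuclear stain, 10x automated fluorescence imaging; read-out: nuclear-to-cytoplasmic GR-EGFP distribution per well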
MT stabilize HCS: stabilizes microtubules in HeLa cells; % tubulin-high responders, % at 10 µM; HeLa tubulin immunostaining HCS, 24 h; share of cells brighter than vehicle mean+2SD; 200,000 tested, 0.83% active;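 active = plate Z-score above 3 for both tubulin-high and condensed-nucleus cell shares, with cell loss under 80%, at 10 µM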;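 note: anti alpha tubulin signal scored within the nucleus-defined area of each cell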
Autophagy mod: modulators of autophagy; MEF GFP-LC3 puncta imaging; test concentration mostly 10 µM; calls only at 10 µM (by protocol); 190,000 tested, 0.98% active; AID 463193;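 active = percentage of spot-positive cells more than 3 SD above its plate mean, without a fluorescence outlier flag or 80% toxicity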;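 note: spot-positive cell cutoff set from DMSO-treated cells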
Numbers without * were called inactive; i = inactive; · = not tested or not shown; + = active, no number. In the library only some 12% were active in any assay of this set; here they are far more common.

SMILES	b-catenin transl	L major viab	CHOP inh	Dynein cargo inh	MT stabilize HCS	Autophagy mod
O=C1N/C(=C/c2ccc(Br)s2)C(=O)N1c1ccccc1	0	1	96*	-0.37	2	+
COCCCn1c(=NC(=O)c2ccncc2)c(C#N)cc2c(=O)n3cccc(C)c3nc21	·	20	-9	0.73	4	i
O=C(C(Cc1ccccc1)n1cccc1)N1CCN(c2ccccc2)CC1 (stereo unspecified)	·	9	78*	-0.34	5	i
COc1ccc(-n2c(C)nc3c(cnn3-c3ccc(C)c(C)c3)c2=O)cc1	0	1	73*	-0.41	2	·
COc1cc(S(=O)(=O)NCCN2CCOCC2)c(OC)cc1Cl	·	-1	78*	-0.18	4	i
Cc1ccc(NC(=S)NCc2ccccn2)cc1	-1	50*	12	-0.4	2	i
COC(=O)C1=C(C)NC(=O)/C1=C\N(C)C	-1	1	-20	-0.16	2	i
O=C(CC12CC3CC(CC(C3)C1)C2)NC(=S)NCc1ccco1	11	93*	-9	-1.1	2	i
CCOC(=O)C1=C(N)OC2=C(C(=O)CCC2)C1c1ccc(C)s1 (stereo unspecified)	-2	7	-10	-0.9	2	i
O=C(NC1CC1)C1=C[C@H](c2csc3ccccc23)C[C@H](OCCCCO)O1	-3	85*	12	-0.47	4	i
COc1ccc(Cl)cc1-c1nc(SCC(N)=O)n[nH]1	2	·	15	-0.056	·	·
Cc1sc(NC(=O)/C=C/c2ccco2)c(C(=O)O)c1C	0	·	-6	-0.72	·	·
COc1cccc(C(=O)/C=C/Nc2ccc(S(=O)(=O)Nc3ccc(C(C)=O)cc3)cc2)c1	0	20	19	0.67	4	i
FC(F)(F)c1cc(-c2ccccc2)nc(NCc2cccnc2)n1	1	21	85*	-0.14	3	i
CCOC(=O)c1ccccc1NC(=O)Cn1c(-c2nonc2N)nc2ccccc21	63*	10	·	1.2	7	i
CC(=O)c1ccc(Nc2c3c(nc4ccccc24)CCCC3)cc1	1	·	7	1.1	·	·
O=S(=O)(c1ccc(Cl)cc1)N1CCN(C2CCN(Cc3ccccc3)CC2)CC1	·	99*	36	0.09	2	i
COc1ccc(Cn2cnc3c(N)c(C)c(C)cc32)cc1	2	16	5	0.4	2	i
COC(=O)c1cnn(-c2ccccc2)c1-n1cccc1C=O	-2	-1	27	-0.25	·	i
S=C(NCCCN1CCOCC1)Nc1ccc(Cl)c(Cl)c1	-2	95*	7	-0.31	3	i
O=c1[nH]nc(Cc2ccc(-c3cccc(Cl)c3)o2)c2ccccc12	12	-2	72*	1	3	i
CCc1ccccc1N(C1=NCCCS1)S(=O)(=O)c1ccc(C(C)(C)C)cc1	-1	33	0	-0.1	5	i
CCOC(=O)N1CCN(CCC(=O)Nc2ccc(C)c(Br)c2)CC1	3	73*	0	-0.61	3	i
CC(C)(C)CC(=O)Nc1cc(S(=O)(=O)N2CCCCCC2)ccc1Cl	1	5	-5	0.1	2	i
CCN1CCN(c2nc(Nc3ccc(C)c(C)c3)nc(N)c2[N+](=O)[O-])CC1	1	4	-5	-0.17	7	i
SMILES	b-catenin transl	L major viab	CHOP inh	Dynein cargo inh	MT stabilize HCS	Autophagy mod
O=C(NCC1(N2CCOCC2)CCCCC1)c1cccc(S(=O)(=O)N2CCc3ccccc3C2)c1	0	64*	37	1.3	6	i
Cc1cc(C)c(C)c(OCCOCCNCc2ccccc2)c1	-4	77*	-6	0.41	3	i
O=S(=O)(c1ccccc1)c1cnn(-c2ccccc2)c1-c1ccc(F)cc1	-3	50*	35	0.69	4	i
CCCCN(C(=O)Cn1ncc(Cl)c(Cl)c1=O)c1c(N)n(CC(C)C)c(=O)[nH]c1=O	-5	·	18	-1.3	·	·
CCc1ccc(/C=N/NC(=O)c2c[nH]c3ccccc23)s1	-3	10	-31	0.29	2	i
COc1ccc(NS(=O)(=O)c2cccc(C(=O)N/N=C/c3cccs3)c2)cc1	·	53*	50	-0.42	2	i
CCc1ccc(NC(=S)N(CCN2CCCCC2)Cc2ccco2)cc1	1	95*	7	0.27	2	i
CCOC(=O)c1cnc2ccccc2c1Nc1ccc(C(=O)O)cc1	-5	-10	-1	-0.37	3	i
Cc1ccsc1/C=N/NC(=O)CSCc1ccc(Cl)cc1	2	1	92*	0.26	3	i
COc1cccc(/C=N/Nc2ncnc3c2ncn3Cc2ccccc2)c1O	1	88*	68	0.49	2	i
O=c1[nH]c(=O)n(-c2ccccc2)c2c1C(C(F)(F)F)(C(F)(F)F)N=C(CCC1CCCCC1)N2	-1	55*	33	1.6	2	i
COc1cccc(OC)c1OCCCCN1CCCC1	0	66*	23	0.57	2	i
O=C(CCN1CCC(c2ccc(Cl)s2)=N1)c1ccc(Cl)s1	-2	·	17	-0.2	·	·
Cc1ccc(S(=O)(=O)c2c(C)nn(C(C)(C)C)c2OC(=O)c2ccc(Br)o2)cc1	1	0	72*	-0.029	5	i
CC1=C(OC(=O)c2ccc(Br)cc2)C(C)(C)C(c2ccccc2)OC1=O (stereo unspecified)	·	-2	37	-1.1	1	i
N#Cc1ccccc1OCC(=O)OCC(=O)N1CCN(C(=O)c2ccco2)CC1	1	-10	3	0.26	10	i
CC(C)CNC(=S)NNC(=O)c1ccco1	-3	-6	-10	-0.7	3	i
CCOc1cc(/C=N\NC(=O)c2ccc(NC(=O)CC)cc2)ccc1OC(=O)c1ccccc1	-2	-4	75*	-0.22	3	i
CC(/C=N/NC(=O)NC1CCCCC1)=C\c1ccccc1	2	6	86*	0.65	4	i
CC(=O)Nc1ccc(S(=O)(=O)Nc2nc3ccccc3nc2Nc2ccc(O)cc2)cc1	1	·	-2	0.39	·	·
O=C(Nc1ccccc1)N(C1=NCCC1)c1ccc(OC(F)F)cc1	-4	9	81*	-0.072	1	i
O=[N+]([O-])c1cc(-c2cnc3ccccc3n2)ccc1Oc1ccc(Cl)cc1	-1	-12	10	0.45	6	+
